An excerpt weighted towards active compounds, which were near 1.5% of everything screened.
ZTA DNA inh = counter-screen for EBNA-1 inhibitors: inhibitors of Epstein-Barr virus ZTA; 320,000 compounds, 0.15% hits; ZTA-DNA binding, fluorescence polarization; inhibition, % at 11 µM; P03206; in the data active = inhibition above about 33%
LANA-H2B inh = blocks KSHV LANA binding to histone H2A/H2B; AID 2629; cell-free LANA-H2A/H2B peptide, fluorescence polarization; inhibition, % (concentration not given with the values); Q9QR71; 320,000 compounds, 0.6% hits; in the data active = inhibition mostly above about 10%, no sharp cut-off; inactive = mostly below about 6.7%
CSN deneddyl inh = inhibitors of human CSN-mediated cullin deneddylation. Q92905. inhibition, % at 12.5 µM. AID 651999. 360,000 compounds, 0.38% hits. Purified CSN, SCF-Nedd8-OG deneddylation, fluorescence polarization;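 active = pattern-corrected inhibition above about 35%, with an unprinted fluorescence ratio check between 0.5 and 1.5, limit read from the data, passing the limit was not always enough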;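 note: 0% = enzyme with substrate and 100% = substrate without enzyme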
Target sequence (Q92905 whole entry, looked up, one chain of several): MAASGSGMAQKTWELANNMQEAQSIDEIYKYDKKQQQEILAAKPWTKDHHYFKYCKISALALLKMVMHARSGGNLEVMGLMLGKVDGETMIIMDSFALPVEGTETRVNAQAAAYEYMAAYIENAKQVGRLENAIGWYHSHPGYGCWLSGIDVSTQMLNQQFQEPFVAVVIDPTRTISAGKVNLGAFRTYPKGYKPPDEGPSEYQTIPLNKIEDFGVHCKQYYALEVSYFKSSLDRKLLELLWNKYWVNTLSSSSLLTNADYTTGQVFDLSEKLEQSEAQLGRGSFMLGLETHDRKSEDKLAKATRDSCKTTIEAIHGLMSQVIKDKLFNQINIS
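Assay system: Purified human Csn5 enzyme expressed in HEK293T cells | Amount: Enzyme 0.24 nM | Measured by: Fluorescence polarization readout | Medium: Tris/NaCl/DTT buffer, pH 7.5 | Compound dosing: One concentration, 12.5 µM, 0.25% DMSO | Times: 90 min incubation of compound, enzyme and substrate at room temperature | Control set: no-enzyme wells high, enzyme-with-substrate wells low | Read-out: % inhibition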
Bfl-1 A1 inh = inhibitors of the anti-apoptotic protein A1, read as caspase activation; MEF A1-2A-BIM cells, Caspase-Glo 3/7 luminescence, 3 h; percent of clofoctol response, vehicle zero; caspase activation, % (concentration not given with the values); 330,000 compounds, 0.066% hits;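 active = over half of replicate activation scores above 10%, or exactly half above 10 with the replicate mean above 10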
EBNA-1 inh = blocks EBNA-1 binding to DNA; EBNA-1 DNA binding, fluorescence polarization; inhibition, % at 14.8 µM; 300,000 compounds, 0.34% hits; AID 1950; in the data active = inhibition above about 28%
HNF4A DNA FP = change in binding of human HNF4 alpha to DNA; 360,000 compounds, 0.3% hits; activity change, % at 10 µM; HNF4a-FITC DNA binding, fluorescence polarization, 1 h; in the data active = activity change above about 30%, passing the limit was not always enough
An asterisk follows results filed as active; nt = no result given.

SMILES	ZTA DNA inh	LANA-H2B inh	CSN deneddyl inh	Bfl-1 A1 inh	EBNA-1 inh	HNF4A DNA FP
COc1ccc(N(C(=O)c2ccncc2)S(=O)(=O)c2ccc(F)cc2)cc1	11	-4	85*	0	4	7
Cc1ccc2c(Cl)c(C(=O)NCCc3ccccc3)sc2c1	8	-6	-12	-9	1	-2
CCOC(=O)/C=C(\C)Sc1cc(=O)oc2ccccc12	3	4	-4	0	2	5
CCOc1ccc(S(=O)(=O)NCC(=O)OCc2nnc(-c3ccccc3)o2)cc1	5	7	1	0	nt	1
Cc1ccc(C)c(S(=O)(=O)/N=C2\C=C(NS(=O)(=O)c3ccccc3)C(=O)c3ccccc32)c1	12	31*	3	-1	-9	4
C=CCNC(=S)N1CCN(C2CCCCC2)CC1	7	-5	-2	1	11	-39
O=[N+]([O-])c1ccc(N/N=C/c2sc(N3CCOCC3)nc2-c2ccccc2)c(S(=O)(=O)Nc2ccc(Cl)cc2)c1	nt	nt	35	nt	nt	59*
Cn1c(SCC(=O)Nc2ccccc2Br)nnc1-c1cnccn1	3	3	-1	1	-2	3
Cc1cc(=O)oc2cc(OCC(=O)N3CCc4ccccc4C3)ccc12	9	-3	0	1	0	0
O=C(c1ccco1)N1CCN(c2ccc([N+](=O)[O-])c(N3CCOCC3)c2)CC1	24	-1	-11	0	2	4
CC(=O)Nc1cccc(NC(=O)CSc2n[nH]c(-c3ccccc3)n2)c1	3	20*	0	0	nt	6
O=C(NCCO)Nc1ccc2nc(-c3ccco3)c(-c3ccco3)nc2c1	42*	19	nt	2	23	nt
S=c1[nH]nc(-c2ccc(Cl)cc2Cl)n1-c1ccc(Cl)cc1	-6	45*	5	1	-17	-1
Cn1cnc([N+](=O)[O-])c1S(=O)(=O)c1cccc(Cl)c1	-6	-3	-1	7.8*	15	2
CCOC(=O)C1=CC[C@@H](c2ccccc2)N(S(=O)(=O)c2ccc(C)cc2)[C@H]1C=C(C)C	nt	nt	4	nt	nt	1
C=COCCNC(=O)C(=O)NC(C)C	-11	17*	-4	0	3	4
CC(C(=O)NCc1ccc(Cl)cc1)n1cccc1C(=O)c1ccccc1 (stereo not drawn)	10	19*	4	0	-7	-7
CCOc1ccc(S(=O)(=O)N2CCC(C(=O)NCc3ccncc3)CC2)cc1Cl	10	-8	1	1	4	0
COc1ccccc1-c1nnc(Sc2nc([N+](=O)[O-])nn2C)o1	7	4	-4	0	11	1
O=c1[nH]c(=S)[nH]c2nccnc12	nt	nt	4	nt	nt	0
CCN1C(=O)S/C(=C/c2c(OCc3ccc(C(=O)O)cc3)ccc3ccccc23)C1=O	16	119*	1	0	6	0
COc1ccc(OCC(=O)N2c3ccc(C)cc3C3CN(C)CCC32)cc1 (stereo not drawn)	-1	25*	1	0	-10	0
Cc1cccc(C(=O)NC(=S)Nc2ccccc2C(=O)O)c1	-11	4	78*	2	-12	8
COC(=O)C1(C)NC(c2cccc(C)c2)C2C(=O)N(c3ccccc3)C(=O)C21 (stereo not drawn)	nt	nt	2	nt	nt	-2
Cn1cccc1/C=C1\SC(=S)N(NC(=O)c2ccc(F)cc2)C1=O	-18	0	54*	0	-6	91*
COc1cccc(CNC(=O)c2cccc(S(=O)(=O)N3CCN(c4ccc(F)cc4)CC3)c2)c1	-8	22*	-4	0	3	-3
CCCCNC(=O)c1cnc(Cc2c[nH]c3ccccc23)c(I)c1	nt	nt	14	nt	nt	0
CCOc1ccccc1CN1CCNC(=O)C1CC(=O)NCCc1ccccn1 (stereo not drawn)	5	99*	-6	0	-9	-5
CC(C)(C)c1cc[n+](-c2[nH]c(=O)sc2/C=N/NC([S-])=Nc2ccccc2)cc1	-14	42*	-59	-2	0	-34
